The source made the active and inactive calls. The rule behind the calls is not given here.
How the values were obtained:
Assay type in all cases: functional
Plasmodium falciparum [1] = test: Antimalarial activity against MRA-150, chloroquine, pyrimethamine, mefloquine-resistant asexual blood stage Plasmodium falciparum Dd2 after 72 hrs by SYBR green assay; details: Dd2, 72 h
Summary of the method: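 Dd2 parasites were kept in O-positive human erythrocytes in RPMI 1640 with Albumax I, hypoxanthine and HEPES. Ring-stage cultures (1% hematocrit, 1% parasitemia) were given eight- or ten-point dilutions of 20 to 0.02 μM in 0.1% DMSO for 72 h at 37 °C under low O2. Growth was read by SYBR green, with uninfected-erythrocyte background and normalisation to untreated 0.1% DMSO controls. IC50 came from a four-parameter variable-slope fit, mean of ≥2 independent experiments ± S.D.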

Escherichia coli = test: Antibacterial activity against Escherichia coli BL21(DE3) after 18 hrs by cell density meter
Summary of the method: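 Overnight culture (37 °C, 200 rpm) diluted 100-fold into LB, grown to OD600 ~0.6, then diluted 10,000-fold; mixed 1:1 with compound prediluted in LB at 500, 250 and 125 μM; 5% DMSO final. Incubated 18 h, 37 °C, 200 rpm; growth normalized to untreated inoculum and compared with 5% DMSO vehicle; controls fosmidomycin 100 μM, uninoculated medium; three independent experiments.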

Plasmodium falciparum [2] = test: Antimalarial activity against MRA-150, chloroquine, pyrimethamine, mefloquine-resistant asexual blood stage Plasmodium falciparum Dd2 assessed as rescue at 2.5 uM after 72 hrs by SYBR green assay in presence of 200 uM IPP
Plasmodium falciparum [3] = test: Antimalarial activity against MRA-150, chloroquine, pyrimethamine, mefloquine-resistant asexual blood stage Plasmodium falciparum Dd2 assessed as rescue after 72 hrs by SYBR green assay in presence of 200 uM IPP; details: Dd2, 72 h
Summary of the method: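 Ring-stage Dd2 cultures (1% hematocrit, 1% parasitemia, human erythrocytes) were grown with 200 μM IPP and a 10 to 0.02 μM serial dilution for 72 h at 37 °C under reduced O2. Growth was read by SYBR green and normalised to untreated 0.1% DMSO controls. Data are the mean ± S.D. of two or more independent experiments.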

Plasmodium falciparum [4] = test: Antimalarial activity against MRA-150, chloroquine, pyrimethamine, mefloquine-resistant asexual blood stage Plasmodium falciparum Dd2 assessed as rescue at 10 uM after 72 hrs by SYBR green assay in presence of 200 uM IPP
Summary of the method: (§1)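 Single-concentration test (10 or 20 μM) run with or without 200 μM IPP on ring-stage Dd2 cultures (1% hematocrit, 1% parasitemia) in human erythrocytes. Incubation was 72 h at 37 °C under reduced O2. Growth was read by SYBR green, with background from uninfected erythrocytes and normalisation to untreated DMSO vehicle controls.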

Plasmodium falciparum [5] = test: Antimalarial activity against MRA-150, chloroquine, pyrimethamine, mefloquine-resistant asexual blood stage Plasmodium falciparum Dd2 at 10000 nM after 72 hrs by SYBR green assay; details: Dd2, 72 h, read-out: GI; summary of the method: as §1
Plasmodium falciparum [6] = test: Antimalarial activity against MRA-150, chloroquine, pyrimethamine, mefloquine-resistant asexual blood stage Plasmodium falciparum Dd2 assessed as rescue at 5 uM after 72 hrs by SYBR green assay in presence of 200 uM IPP
Plasmodium falciparum [7] = test: Antimalarial activity against MRA-150, chloroquine, pyrimethamine, mefloquine-resistant asexual blood stage Plasmodium falciparum Dd2 assessed as rescue at 20 uM after 72 hrs by SYBR green assay in presence of 200 uM IPP; summary of the method: as §1
Plasmodium falciparum [8] = test: Antimalarial activity against MRA-150, chloroquine, pyrimethamine, mefloquine-resistant asexual blood stage Plasmodium falciparum Dd2 at 20000 nM after 72 hrs by SYBR green assay; details: Dd2, 72 h, read-out: GI; summary of the method: as §1

## O=C(O)[C@@H]1Cc2c([nH]c3ccccc23)[C@H](c2ccccc2)N1
Plasmodium falciparum [1]
  IC50: > 10000 nM

## COc1ccc([C@H]2N[C@H](C(=O)O)Cc3c2[nH]c2ccccc32)c(OC)c1
Plasmodium falciparum [1]
  IC50: > 20000 nM

## O=C(O)[C@@H]1Cc2c([nH]c3ccccc23)[C@@H](c2ccc(C(F)(F)F)cc2C(F)(F)F)N1
Plasmodium falciparum [1]
  IC50: > 10000 nM

## CNC(=O)[C@@H]1Cc2c([nH]c3ccccc23)[C@@H](c2ccc(Cl)cc2Cl)N1
Escherichia coli
  Activity: inactive
Plasmodium falciparum [2]
  Activity: 100%
Plasmodium falciparum [3]
  IC50: > 10000 nM
Plasmodium falciparum [1]
  IC50: 190 nM

## O=C(O)[C@@H]1Cc2c([nH]c3ccccc23)[C@H](c2ccc(F)cc2F)N1
Plasmodium falciparum [1]
  IC50: > 20000 nM

## NC(=O)[C@@H]1Cc2c([nH]c3ccccc23)[C@@H](c2ccc(Cl)cc2Cl)N1
Plasmodium falciparum [1]
  IC50: 1200 nM
Plasmodium falciparum [4]
  Activity: 50%

## CNC(=O)[C@@H]1Cc2c([nH]c3ccccc23)[C@@H](c2ccc(C)cc2Cl)N1
Escherichia coli
  Activity: inactive
Plasmodium falciparum [2]
  Activity: 100%
Plasmodium falciparum [1]
  IC50: 340 nM

## O=C(O)[C@@H]1Cc2c([nH]c3ccccc23)[C@@H](c2ccc(Cl)cc2Cl)N1
Escherichia coli
  Activity: inactive
Plasmodium falciparum [2]
  Activity: 100%
Plasmodium falciparum [3]
  IC50: > 10000 nM
Plasmodium falciparum [1]
  IC50: 250 nM

## CN1CC(=O)N2[C@H](c3ccc4c(c3)OCO4)c3[nH]c4ccccc4c3C[C@@H]2C1=O [TADALAFIL]
Plasmodium falciparum [1]
  IC50: > 20000 nM

## O=C(O)C1Cc2c([nH]c3ccccc23)C(c2ccc(Cl)cc2Cl)N1 (stereo not given)
Plasmodium falciparum [2]
  Activity: 100%
Plasmodium falciparum [1]
  IC50: 210 nM

## Cc1cc(Cl)ccc1[C@H]1N[C@H](C(=O)O)Cc2c1[nH]c1ccccc21
Escherichia coli
  Activity: inactive
Plasmodium falciparum [2]
  Activity: 100%
Plasmodium falciparum [3]
  IC50: > 10000 nM
Plasmodium falciparum [1]
  IC50: 700 nM

## O=C(O)[C@@H]1Cc2c([nH]c3ccccc23)[C@@H](c2ccccc2Cl)N1
Plasmodium falciparum [1]
  IC50: 3280 nM
Plasmodium falciparum [4]
  Activity: 60%

## O=C(O)[C@@H]1Cc2c([nH]c3ccccc23)[C@@H](c2ccc(Cl)cc2)N1
Plasmodium falciparum [1]
  IC50: 1170 nM
Plasmodium falciparum [4]
  Activity: 50%

## COc1ccc([C@H]2N[C@H](C(=O)O)Cc3c2[nH]c2ccccc32)cc1OC
Plasmodium falciparum [1]
  IC50: > 20000 nM

## O=C(O)[C@@H]1Cc2c([nH]c3ccccc23)[C@H](c2ccc(Cl)cc2Cl)N1
Plasmodium falciparum [1]
  IC50: > 10000 nM

## CCCCNC(=O)[C@@H]1Cc2c([nH]c3ccccc23)[C@@H](c2ccc(Cl)cc2Cl)N1
Plasmodium falciparum [5]
  inhibition of growth at 10 µM: 80%

## O=C(O)[C@@H]1Cc2c([nH]c3ccccc23)[C@@H](c2ccccc2)N1
Plasmodium falciparum [1]
  IC50: > 10000 nM

## CC(C)NC(=O)[C@@H]1Cc2c([nH]c3ccccc23)[C@@H](c2ccc(Cl)cc2Cl)N1
Plasmodium falciparum [5]
  inhibition of growth at 10 µM: 50%

## O=C(O)[C@@H]1Cc2c([nH]c3ccccc23)[C@@H](c2ccc(F)cc2F)N1
Escherichia coli
  Activity: inactive
Plasmodium falciparum [3]
  IC50: > 10000 nM
Plasmodium falciparum [1]
  IC50: 780 nM
Plasmodium falciparum [6]
  Activity: 100%

## Cc1ccc([C@H]2N[C@H](C(=O)O)Cc3c2[nH]c2ccccc32)c(Cl)c1
Escherichia coli
  Activity: inactive
Plasmodium falciparum [2]
  Activity: 100%
Plasmodium falciparum [3]
  IC50: > 10000 nM
Plasmodium falciparum [1]
  IC50: 410 nM

## CNNC(=O)[C@@H]1Cc2c([nH]c3ccccc23)[C@@H](c2ccc(Cl)cc2Cl)N1
Plasmodium falciparum [1]
  IC50: 1940 nM
Plasmodium falciparum [4]
  Activity: 80%

## O=C(NC1CCCCC1)[C@@H]1Cc2c([nH]c3ccccc23)[C@@H](c2ccc(Cl)cc2Cl)N1
Plasmodium falciparum [1]
  IC50: 2830 nM
Plasmodium falciparum [4]
  Activity: 0%

## COC(=O)[C@@H]1Cc2c([nH]c3ccccc23)[C@@H](c2ccc(Cl)cc2Cl)N1
Plasmodium falciparum [7]
  Activity: 20%
Plasmodium falciparum [1]
  IC50: 6800 nM

## CNC(=O)[C@@H]1Cc2c([nH]c3ccccc23)[C@@H](c2ccc(F)cc2F)N1
Escherichia coli
  Activity: inactive
Plasmodium falciparum [2]
  Activity: 100%
Plasmodium falciparum [1]
  IC50: 1200 nM

## CNC(=O)[C@@H]1Cc2c([nH]c3ccccc23)[C@@H](c2ccc(Cl)cc2C)N1
Plasmodium falciparum [1]
  IC50: 1850 nM
Plasmodium falciparum [4]
  Activity: 50%

## COC(=O)[C@@H]1Cc2c([nH]c3ccccc23)[C@@H](c2ccccc2)N1
Plasmodium falciparum [8]
  inhibition of growth at 20 µM: 20%

## Cc1ccc([C@@H]2N[C@H](C(=O)O)Cc3c2[nH]c2ccccc32)c(Cl)c1
Plasmodium falciparum [1]
  IC50: > 10000 nM

## O=C(O)[C@H]1Cc2c([nH]c3ccccc23)[C@H](c2ccc(Cl)cc2Cl)N1
Plasmodium falciparum [1]
  IC50: > 10000 nM

## Clc1ccc(C2NCCc3c2[nH]c2ccccc32)c(Cl)c1 (racemic)
Plasmodium falciparum [1]
  IC50: 10000 nM

## O=C(O)[C@H]1Cc2c([nH]c3ccccc23)[C@@H](c2ccc(Cl)cc2Cl)N1
Plasmodium falciparum [1]
  IC50: 3000 nM
Plasmodium falciparum [4]
  Activity: 60%

## O=CN(O)CCCP(=O)(O)O [FOSMIDOMYCIN]
Plasmodium falciparum [4]
  Activity: 100%

## CNC(=O)[C@@H]1Cc2c([nH]c3ccccc23)[C@@H](c2ccc(C(F)(F)F)cc2C(F)(F)F)N1
Plasmodium falciparum [1]
  IC50: > 10000 nM

## Cc1ccc([C@H]2N[C@H](C(=O)O)Cc3c2[nH]c2ccccc32)c(C)c1
Plasmodium falciparum [5]
  inhibition of growth at 10 µM: 70%

## Cc1ccc([C@@H]2N[C@H](C(=O)O)Cc3c2[nH]c2ccccc32)c(C)c1
Plasmodium falciparum [1]
  IC50: > 10000 nM

## COC(=O)[C@H]1Cc2c([nH]c3ccccc23)[C@H](c2ccc(Cl)cc2Cl)N1
Plasmodium falciparum [7]
  Activity: 0%
Plasmodium falciparum [1]
  IC50: 7700 nM

## CNC(=O)[C@@H]1Cc2c([nH]c3ccccc23)[C@@H](c2ccc(C)cc2C)N1
Plasmodium falciparum [5]
  inhibition of growth at 10 µM: 70%

Reference: ChEMBL document CHEMBL3400070, “Determination of the active stereoisomer of the MEP pathway-targeting antimalarial agent MMV008138, and initial structure-activity studies” (Bioorg Med Chem Lett, 2015)
